Results: ChEMBL document CHEMBL4513216, “Probing the Open Global Health Chemical Diversity Library for Multistage-Active Starting Points for Next-Generation Antimalarials” (ACS Infect Dis, 2020)

assay: Toxicity liver stage against HepG2, at 10uM; format: cell-based; design: test concentration 10 uM, cell line HepG2-A16-CD81EGFP; settings: human, HepG2-A16-CD81EGFP cells; read-out: INHIBITION
In short: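 Uninfected HepG2-A16-CD81EGFP cells, 3 × 10^3 per well, 1536-well, plated on prespotted compound at 10 μM final, parasite-free screening media added to match infected plates; puromycin 10 μM positive, DMSO 0.5% negative; run in parallel with 48 h PbLuc assay at 37 °C, 5% CO2; viability by CellTiter-Glo luminescence, normalized to controls.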

Structure (SMILES) | cytotoxicity at 10 µM
CC(C)Cc1cc(CC2(NCc3ccccc3Cl)COC2)no1 | -7.55%
CC(C)(C)c1coc([C@@H]2COCCN2Cc2csnn2)n1 | 3.33%
Cc1cccnc1CNC[C@H]1Cn2cc(-c3ccccc3)nc2CO1 | -2.56%
Cc1cc(Cc2ccc(S(=O)(=O)N3CCCC3)cc2)c(=O)[nH]n1 | 6.47%
CCN(CC)CCSc1nnc(N2CCN(c3ccccc3)CC2)s1 | -21.9%
c1ccc(O[C@@H]2CC[C@H]3[C@H]2OCCN3Cc2ccsc2)nc1 | 1.24%
Cc1oncc1C(=O)N1CC[C@H]2[C@H]1CCN2Cc1ccccn1 | 6.15%
CNc1nc2c(s1)C(c1ccccc1Cl)CC(=O)N2 (stereo not drawn) | 2.82%
Cc1c(C(=O)N2CCN(C)CC2)n(C)c2ccc(Cl)cc12 | -2.46%
COC(=O)c1ccc(OC)c(Cn2cc(Br)cn2)c1 | 3.05%
COC(=O)c1cc(C2CC2)nc2c(Cl)cnn12 | 14.7%
Cc1noc(C2CCN(C(=O)c3cccs3)CC2)n1 | -1.22%
COC(=O)CCn1ccc(=O)c2ccccc21 | -6.84%
Cc1cc(N(C)C)nc(C2COCCN2Cc2nccn2C)n1 (stereo not drawn) | -3.43%
CCC(=O)N1CCC(c2nc(N3CCCC3)ncc2S(C)(=O)=O)CC1 | 3.86%
COc1ccc(CN(C)CC2(O)CCNC2)cc1 (stereo not drawn) | -1.68%
Cc1cc(CC2COCCN(CCc3ccccc3)C2)ncn1 (stereo not drawn) | 2.04%
c1ccc(N2CCN(Cc3cnc(C4CCCCO4)nc3)CC2)cc1 (stereo not drawn) | 0.59%
CN1CCCC(c2ccnc(C(=O)NC3CC3)c2)C1 (stereo not drawn) | -29.5%
CCCC(=O)N1CCCCC1c1nccc(C)n1 (stereo not drawn) | -21%
NC(=O)C1(c2cnccn2)CCCN1Cc1ccc(F)c(F)c1 (stereo not drawn) | -14%
c1ccc(OCCN2CCC(c3nnc(-c4cccnc4)o3)CC2)cc1 | -27.9%
Cc1n[nH]cc1C(=O)N1CCCC(n2nnc3cc(F)ccc32)C1 (stereo not drawn) | -2.91%

Structure (SMILES) | cytotoxicity at 10 µM
CN1CC(=O)N(C2CCC2)Cc2c(NC3CCNCC3)ncnc21 | 8.77%
COc1cccc([S+]([O-])CC(=O)NCc2cc(F)cc(F)c2)c1 (stereo not drawn) | -0.491%
CC(NS(=O)(=O)CC1(C#N)CCCC1)c1cccc(-n2cccn2)c1 (stereo not drawn) | 3.15%
FC(F)(F)Oc1cccc(CNCc2ccc(-n3cncn3)nc2)c1 | 20.3%
CCCc1c(C(=O)N2CCN(c3nccc(OC)n3)CC2)cnn1C | 17.2%
O=C1CCCN1CCCN1CCCC(Cn2cncn2)C1 (stereo not drawn) | -1.82%
COCc1nc(C(=O)NS(=O)(=O)c2ccc(F)c(F)c2)cs1 | 7.97%
CC(C)(C)C(=O)NCCC(=O)NS(=O)(=O)c1cccnc1 | -3.15%
CCN(Cc1ccoc1)c1ncc(S(N)(=O)=O)s1 | 5.73%
CC(NC(=O)N1CCc2sccc2C1)c1nncn1C (stereo not drawn) | -8.6%
O=C(c1cc2c([nH]c1=O)CCC2)N1CCCC1c1ccc(F)cc1 (stereo not drawn) | -6.14%
O=C1c2ccccc2C(=O)N1CC(O)Cn1nc(-c2cccs2)oc1=O (stereo not drawn) | -14.5%
CN(Cc1ccncc1)C(=O)CCNS(=O)(=O)c1cccnc1 | 0.541%
Cc1cc(Br)oc1C(=O)N1CCN(CC(N)=O)CC1 | 0.658%
CC(=O)N1CCC(c2nc(Cc3ccccc3)no2)C1 (stereo not drawn) | 5.15%
CCCS(=O)(=O)NCC(C)(O)c1ccsc1 (stereo not drawn) | -1.7%
O=C(Nc1nnc(C(F)F)s1)N[C@H](CCO)c1ccccc1 | 1.88%
Cc1cc(C(=O)NC2(c3cccc(F)c3)CCOCC2)no1 | 1.42%
CCOc1cc(C)nc(N2CCN(C(=O)c3cc(Cl)c[nH]3)CC2)n1 | 6.81%
COc1ccc2c(c1)C(=O)N(C)C1(CCN(C(=O)OC(C)(C)C)CC1)N2 | 25.1%
COc1cccc2c1N(Cc1nc3c(cnn3C)c(=O)[nH]1)CCC2 | -4.15%
CCN(CC)S(=O)(=O)N1CCCC1c1nnc2n1CCCCC2 (stereo not drawn) | -6.83%
Cc1noc(C)c1CNc1cccc(C(=O)N2CCCC(O)C2)c1 (stereo not drawn) | -6.08%

Structure (SMILES) | cytotoxicity at 10 µM
CS(=O)(=O)CCCN1CCOC2(CCc3ccccc32)C1 (stereo not drawn) | -5.14%
Cc1cc(=O)n(C)cc1NC(=O)NCc1cccc(F)c1 | -5.3%
OC(CN(Cc1ccccc1)Cc1cscn1)c1ccco1 (stereo not drawn) | 5.04%
CN(C(=O)COC1CCCC1)C1CCN(CC2CCOC2)CC1 (stereo not drawn) | -9.98%
NC(=O)CN1CCCC1c1ccccc1Br (stereo not drawn) | 4.01%
COc1ccnc(N(C)Cc2ccccc2O)n1 | 2.29%
Cc1ccsc1CNc1ccc(C(=O)N2CCNC(=O)C2)cn1 | 7.04%
Cc1noc(C)c1CN(C)Cc1nc(N)c2ccccc2n1 | 8.85%
COc1ccccc1C1(CNCc2cccc(C#N)c2)CCOCC1 | 6.37%
COCCCN(C)S(=O)(=O)c1ccc(C(F)(F)F)cc1C#N | -4.55%
CC(C)c1nnc2n1CCN(C(C)c1nnc(-c3cccs3)o1)C2 (stereo not drawn) | 7.8%
O=C(NCC1(Sc2ccccc2)CC1)c1c[nH]nn1 | -17.9%
O=C(c1ccc2c(c1)CCO2)N1CCN(c2ncccn2)CC1 | 8.92%
Cc1cccnc1CSCCCNS(C)(=O)=O | -15.1%
CCS(=O)(=O)CCN(C)Cc1cc(C)ccc1OC | -51.5%
O=C(c1ccc2c(c1)[nH]c(=O)n2C1CCCC1)N1CCC1 | -46.4%
Cn1cc(CCCN2CCN(C(=O)c3cccc(O)c3)CC2)cn1 | -46.1%
N#Cc1ccccc1CN(CC(N)=O)C1CCCC1 | 10.4%
CC(C)COC1CCN(S(=O)(=O)Cc2cccc(F)c2)CC1 | -2.11%
Cc1cc(CS(=O)(=O)c2ccccc2)no1 | 10.5%
CC(O)(CNc1ccccn1)c1ccccc1 (stereo not drawn) | -44.3%
CCCS(=O)(=O)N1CCC(NC(=O)c2ccc(Cl)s2)CC1 | 22.4%
CC(C)CNC(=O)C1=NOC2(CCN(Cc3cccc(C#N)c3)C2)C1 (stereo not drawn) | 8.37%

Structure (SMILES) | cytotoxicity at 10 µM
Cc1ccc(N2CCC(c3cc(Cc4ccccc4)n[nH]3)CC2)nn1 | 3.53%
COc1ccccc1CN1C(=O)O[C@@H]2CN(c3nc(C)cnc3C)C[C@@H]21 | 1.06%
COCCn1ccnc1C1CCCN(C(=O)CSc2nnc(C)o2)C1 (stereo not drawn) | -4.3%
C=C(C)COc1ccc(C(=O)NCCn2c(C)cc(C)nc2=O)cc1 | -4.83%
c1cncc(CN2CCCC(Nc3ncnc4c3CCNCC4)C2)c1 (stereo not drawn) | 4.42%
CS(=O)(=O)N1CC[C@]2(O)CCN(c3ccnc(N)n3)C[C@@H]2C1 | 21%
COCC(=O)N1CCC(C(=O)N(C)CCCc2nccn2C)CC1 | -1.81%
COc1cnc(N2CCN(C)CC2)nc1-c1ccnn1C | 0.868%
Cc1cnc(NCCCN2CCCCC2CO)nc1 (stereo not drawn) | -7.17%
Cc1ccsc1-c1nccn1CCN1CCCOC1=O | -4.68%
COCc1ncc(CN(Cc2ccco2)C(C)C(C)C)cn1 (stereo not drawn) | -0.0832%
O=C(NCc1cn2c(n1)SCC2)c1cn(CCN2CCCCC2)nn1 | -3.69%
O=c1[nH]nc(CNCc2ccc(OC34CCCN(CC3)C4)cc2)[nH]1 (stereo not drawn) | -2.83%
CN(CCO)Cc1nnc(C2CCN(C(=O)c3ccccc3)CC2)n1C | 1.93%
CN(C)c1nc2n(c(=O)n1)CCN2C(=O)Nc1ccccc1 | 4.73%
COc1nc2c(cc1C(=O)N1C[C@H](N)C[C@H]1C(=O)NC(C)C)CCC2 | -9.49%
CC(C(=O)NCc1ccc(N2CCNC(=O)C2)cc1)c1cccs1 (stereo not drawn) | -4.43%
Cc1cc(C(=O)N2CCCC2)ccc1NCc1nc(CC(C)C)no1 | -4.09%
O=C(NCCc1ccc(Cl)s1)NCc1nnc2n1CCCC2 | -2.45%
Cn1ccnc1CN1CCCN(C(=O)c2ccc3[nH]cnc3c2)CC1 | -0.565%
Cc1cnn(CC2CN(c3ccc(C#N)cn3)CCO2)c1 (stereo not drawn) | -1.26%
O=C(CS(=O)(=O)Cc1cc(Cl)c2c(c1)OCO2)N1CCCC1 | -8.91%
N#Cc1ccc(CNCCn2cccn2)c(F)c1 | -4.22%

Structure (SMILES) | cytotoxicity at 10 µM
COCCOc1ccc(C(=O)N2CCCC(n3cncn3)C2)cn1 (stereo not drawn) | -11.7%
Cc1nc(C)c(CC(=O)Nc2nc(C)c(C)s2)c(=O)[nH]1 | -6.28%
Cc1noc(C)c1C(C)C(=O)N1CCCN(Cc2cscn2)CC1 (stereo not drawn) | -4.28%
Cc1cc(C)n(CC2CCCN2C(=O)c2ccc3ccccc3n2)n1 (stereo not drawn) | -2.53%
Cc1cc(C)n(CC2CCCN2C(=O)c2cccnc2N(C)C)n1 (stereo not drawn) | -3.56%
CCc1noc(C(C)N2CCN(Cc3nc(C)c(C)o3)CC2)n1 (stereo not drawn) | -1.71%
CC1CCCN(C(=O)CCc2cccnc2)C1 (stereo not drawn) | -3.4%
Cn1nccc1C1CCN(CC(O)c2cccc(F)c2)CC1 (stereo not drawn) | -11.8%
COCC(C)NC(=O)c1cc(Br)c2c(c1)OCCO2 (stereo not drawn) | 3.54%
CCc1ncncc1C(=O)N1CCOC(c2nc(C)n[nH]2)C1 (stereo not drawn) | 0.842%
Cc1nnc(CN2CCN(CC(O)c3cccc(F)c3)CC2)n1C (stereo not drawn) | -1.92%
Cc1nc(CN2CCOC(Cn3cncn3)C2)nc2ccccc12 (stereo not drawn) | -0.241%
Cc1nc2c(c(C)c1CC(=O)Nc1cccc(C#N)c1)c(=O)[nH]n2C | 3.99%
CN(C)c1ncc(-c2cncnc2)c(C2CNCCO2)n1 (stereo not drawn) | 1.69%
CN(C)CCN1CCOCC2(CCCN(C(=O)c3ccccc3)C2)C1 (stereo not drawn) | 5.31%
O=C(C[C@@H]1COC[C@H]2CN(C3CCCC3)C[C@@H]12)NCc1cccnc1 | 6.84%
Cn1cc(CN2CCc3ccc(=O)n(Cc4ccncc4)c3CC2)cn1 | 3.97%
CN(C)c1ncnc2c1CCN(C(=O)c1cccnc1)CC2 | -79.8%
O=C(C1CC(F)(F)C1)N1C[C@@H]2CN(CC3CCCC3)CCO[C@@H]2C1 | -8.02%
CO[C@@H]1CCN(Cc2ccccn2)[C@@H]2CN(Cc3ccco3)C[C@@H]21 | 6.73%
O=c1[nH]c2cn(-c3cccc(F)c3)c(=O)n2n1Cc1ccccc1Cl | 4.9%
